MrgX1 PAM = allosterically activates human MrgX1 receptor signaling. Q96LB2. MrgX1-HEK293, Fluo-4 calcium flux, FDSS; active compounds read high. B-score at 10 µM. actives 0.63% (n = 310,000);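 active = plate-corrected calcium response at least 3 library SD above typical, normal starting fluorescence, not activating the receptor alone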;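 note: compound read alongside a low EC10 to EC30 dose of BAM8-22 agonist; peak minus trough fluorescence over baseline measured at the second addition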
MrgX1 antag = blocks BAM8-22 activation of human MrgX1 receptor. actives 1.3% (n = 310,000). B-score at 10 µM. AID 588676. MRGX1-HEK293 calcium flux, Fluo-4, BAM8-22 antagonism; active compounds read low;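 active = calcium-response B-score plate-corrected more than 3 library SD below zero, starting fluorescence within 5 deviations, no agonist response on first addition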;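 note: peak minus trough fluorescence over baseline after final BAM8-22 challenge near maximal dose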
RGS4 act = RGS4 potentiation or activation | HEK293 M3R/inducible RGS4, carbachol calcium flux Fluo4; active compounds read low | B-score at 10 µM | actives 0.92% (n = 310,000);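 active = B-score of the integrated calcium signal more than 4 SD below the library mean, with starting fluorescence not abnormally high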;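 note: negative B-score means reduced calcium response which marks RGS4 activation or potentiation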
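Detection: kinetic calcium fluorescence imaging with Fluo4-AM dye, 2 µM / Material: HEK293 cells with stable M3R and inducible RGS4 / Schedule: recording 10 s baseline at 1 Hz, 100 s post-agonist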
MrgX1 agonist = human MrgX1 receptor agonism, primary screen | Q96LB2 | MrgX1-HEK293 cells, Fluo-4 calcium fluorescence, agonist mode; active compounds read high | B-score at 10 µM | actives 0.44% (n = 310,000) | AID 588627;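 active = calcium response B-score plate-corrected fluorescence ratio at least 3 library SD, with starting fluorescence B-score inside 5 SD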
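times = overnight plating, then 30 min 37 °C plus 30 min room-temperature dye loading | assay system = stable human MrgX1 HEK293 cell line | input = fifteen thousand cells per well | signal = kinetic calcium dye fluorescence, Fluo-4 NW | dosing = compound delivered in addition one of three | read-out = B-scored fluorescence response ratio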
RGS4 block = inhibitors of human RGS4. P49798. HEK293 M3R/RGS4 inducible, Fluo-4 calcium flux; active compounds read high; triggered by carbachol at its EC20. B-score at 10 µM. actives 0.45% (n = 310,000). AID 463165;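 active = B-score, a plate-corrected calcium signal, over three deviations above library mean, with baseline fluorescence within five deviations of library mean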;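 note: RGS4 expression induced by doxycycline in cells with stable M3 receptor; B-score is computed from the integrated fluorescence ratio over baseline after carbachol; higher B-score means a larger calcium signal and so more RGS4 inhibition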
Target sequence (P49798 whole entry, looked up): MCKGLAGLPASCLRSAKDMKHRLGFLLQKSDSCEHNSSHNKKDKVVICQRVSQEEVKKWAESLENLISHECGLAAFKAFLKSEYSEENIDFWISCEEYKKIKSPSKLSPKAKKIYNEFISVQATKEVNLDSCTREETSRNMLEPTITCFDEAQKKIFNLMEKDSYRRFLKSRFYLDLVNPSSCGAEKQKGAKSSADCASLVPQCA
RGS4 activ val = RGS4 activation, validation assay | HEK293 M3R/RGS4 inducible, carbachol calcium flux Fluo4 | inhibition, % at 10 µM | actives 89% (n = 1,100) | shares compounds with RGS4 act | AID 602282;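 active = inhibition above 3 SD of the buffer control wells, cut at about 41% in these data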;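 note: signal is the integrated peak-minus-minimum Fluo4 fluorescence over baseline ratio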
RGS4 act ctr = activity in cells without induced RGS4 expression. inhibition, % at 10 µM. AID 602283. shares compounds with RGS4 act. HEK293 M3R non-induced RGS4, Fluo4 calcium flux; after carbachol challenge at its EC90. actives 82% (n = 1,100);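 active = inhibition exceeding 3 SD of buffer-only control wells, cut at about 26% in these data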;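 note: percent drop in integrated peak-minus-baseline over baseline Fluo4 ratio after carbachol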
* hit, by the source's call; i = inactive; · = no result given; ! = repeats disagree. This is a sample that favours compounds with a hit; in the whole collection about 3.5% have one here.

SMILES | MrgX1 PAM | MrgX1 antag | RGS4 act | MrgX1 agonist | RGS4 block | RGS4 activ val | RGS4 act ctr
CCOC(=O)c1cc2c(ccn2C)n1Cc1ccccc1C | i | i | -8.8* | i | i | 84* | 40*
N#Cc1ccccc1OCC(=O)OCCCOC(=O)COc1ccccc1C#N | i | i | i | i | i | · | ·
O=C(NC1CCCN(Cc2ccccc2F)C1)C1CCC1 (configuration not stated) | i | i | i | i | i | · | ·
c1ccc(CNc2nc(-c3cccnc3)nc3ccccc23)cc1 | i | i | -8.4* | i | i | 84* | 37*
Cc1cc(NC(=O)CC2CCCC2)ccc1Br | i | i | i | i | i | · | ·
Cc1cc(N2CCOCC2)n2ncc(-c3ccccc3)c2n1 | i | i | i | i | i | · | ·
CCOc1ccc(S(=O)(=O)N2CCOCC2)cc1NC(=O)CN1C(=O)NC(CC)(c2ccccc2)C1=O (configuration not stated) | i | i | i | i | i | · | ·
CC(O)(C#CCN1CCCCCC1)c1ccccc1 (configuration not stated) | i | i | -9.8* | i | i | 66* | 84*
CCCCOc1ccc(C(=O)NCC(=O)NCC2CCCO2)cc1 (configuration not stated) | i | i | i | i | i | · | ·
CNCCCCOc1ccccc1-c1ccccc1 | i | i | -8.8* | i | i | 85* | 84*
CCOCc1c(C(=O)NC2=Nc3ccccc3NC(CC)=C2C(=O)OCC)oc2ccccc12 | i | i | -8.9* | i | i | 76* | 84*
CCOC(=O)c1oc2ccc(CNC3CCCCC3)c(Cl)c2c1C | i | i | -7.8* | i | i | 94* | 92*
COc1ccccc1C(CNc1ncnc2sc(C)c(C)c12)N(C)C (configuration not stated) | i | i | -11* | i | i | 80* | 42*
CCc1ccc(NC(=O)CSc2nc3ccccc3c(=O)n2CCCN2CCC(C)CC2)cc1 | i | i | i | i | i | · | ·
CN(C)CCN(C(=O)c1ccc(C(=O)c2ccccc2)cc1)c1nc2cc3c(cc2s1)OCCO3 | i | i | -9.1* | i | i | 90* | 74*
COc1cc(CNCc2cccs2)ccc1OCC(=O)NC(C)(C)C | i | i | -8* | i | i | 46* | 84*
O=C(CN1C2CCCC1CC(NC(=O)C1CCCCC1)C2)Nc1ccccc1 (configuration not stated) | i | i | i | i | i | · | ·
CC(C(=O)NC1CCCCC1)N1CCN(C)CC1 (configuration not stated) | i | i | i | i | i | · | ·
Nc1nnc(SCc2ccccc2Cl)s1 | i | i | i | i | i | · | ·
CC(C)c1ccc(NC(=O)CCNS(=O)(=O)c2cccc3nsnc23)cc1 | i | i | -8* | i | i | 0 | 0
O=C(c1cccc(COc2ccc(Cl)cc2Cl)c1)N1CCN(c2ccccn2)CC1 | i | i | -7.9* | i | i | 94* | 80*
Cc1ccccc1Sc1c(C#N)c(-c2ccccc2)nn1C | i | i | -8.3* | i | i | 88* | 58*
Cc1ccc(OS(=O)(=O)c2c(C)nn(C)c2Cl)c(C)c1 | i | i | -9.9* | i | i | 90* | 93*

Compound activity from PubChem BioAssay.
